In ChEMBL document CHEMBL4184225, “Discovery of selective 2,4-diaminoquinazoline toll-like receptor 7 (TLR 7) agonists” (Bioorg Med Chem Lett, 2018):

Key:
[1] = target: T1, Toll-like receptor 8 (Homo sapiens, UniProt Q9NR97); experiment: Agonist activity at human TLR8 expressed in HEK293 cells assessed as induction of receptor activation incubated for 6 hrs by NF-kappaB-luciferase reporter gene assay; type: cell-based; settings: hek293, 6 h
T1 sequence (Q9NR97 whole entry): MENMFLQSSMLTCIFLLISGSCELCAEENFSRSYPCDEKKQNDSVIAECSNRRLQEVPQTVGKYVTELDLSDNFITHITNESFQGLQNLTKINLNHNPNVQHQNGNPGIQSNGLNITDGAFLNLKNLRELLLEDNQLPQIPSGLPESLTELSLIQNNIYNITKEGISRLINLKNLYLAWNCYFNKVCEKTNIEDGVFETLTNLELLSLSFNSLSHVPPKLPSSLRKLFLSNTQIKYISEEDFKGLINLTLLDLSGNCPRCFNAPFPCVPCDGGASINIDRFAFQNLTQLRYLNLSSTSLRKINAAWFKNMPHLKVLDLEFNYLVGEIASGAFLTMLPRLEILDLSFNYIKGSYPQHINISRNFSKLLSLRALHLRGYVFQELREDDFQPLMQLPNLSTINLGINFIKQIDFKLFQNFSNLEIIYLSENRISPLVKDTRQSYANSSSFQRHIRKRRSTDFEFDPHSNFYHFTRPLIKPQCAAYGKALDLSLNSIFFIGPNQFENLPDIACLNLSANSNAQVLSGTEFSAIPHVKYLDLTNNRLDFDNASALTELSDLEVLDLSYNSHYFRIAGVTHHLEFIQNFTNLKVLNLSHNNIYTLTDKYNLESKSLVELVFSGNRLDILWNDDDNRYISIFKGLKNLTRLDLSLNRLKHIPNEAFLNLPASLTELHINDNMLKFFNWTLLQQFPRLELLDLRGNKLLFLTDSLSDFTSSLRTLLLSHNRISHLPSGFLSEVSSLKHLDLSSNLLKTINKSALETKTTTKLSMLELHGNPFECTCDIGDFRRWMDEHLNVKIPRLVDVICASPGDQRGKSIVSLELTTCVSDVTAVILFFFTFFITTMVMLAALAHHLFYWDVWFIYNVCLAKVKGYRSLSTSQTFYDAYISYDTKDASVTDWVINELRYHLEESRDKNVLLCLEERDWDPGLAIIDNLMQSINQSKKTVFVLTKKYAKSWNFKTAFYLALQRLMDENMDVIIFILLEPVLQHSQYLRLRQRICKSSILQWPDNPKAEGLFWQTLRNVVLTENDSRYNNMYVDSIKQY
In short: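 HEK293 cells transiently transfected overnight at 37°C with CMV-TLR8 plasmid (wild type or dLRR2 mutant) plus NFκB-luc reporter, then exposed to compound for 6 h at 37°C, 5% CO₂. Luciferase read-out. Quadruplicate dose-response. LEC is the concentration giving an effect at least two-fold above the assay SD, averaged over two or more independent experiments.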

[2] = Cytotoxic activity against HEK293 cells assessed as reduction in cell viability incubated for 6 hrs; type: cell-based; settings: human
In short: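 HEK293 cells transfected with the CMV-TLR7 construct alone, treated with a compound dilution series for 6 h at 37°C, 5% CO₂. Viability read by ATP luminescence. Reported as CC50.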

[3] = organism: Homo sapiens; experiment: Selectivity index, ratio of MEC for agonist activity at human TLR8 expressed in HEK293 cells to MEC for agonist activity at human TLR7 expressed in HEK293 cells as; type: cell-based
In short: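 Ratio of TLR8 to TLR7 LEC from HEK293 NFκB-luciferase reporter assays. Cells were transiently transfected with TLR7 or TLR8 construct plus NFκB-luc and treated with compound for 6 h at 37°C. LEC is the lowest concentration with signal at least two-fold above the assay SD, from quadruplicate dose-response curves.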

[4] = target: Cytochrome P450 2C9 (Homo sapiens, UniProt P11712); experiment: Inhibition of CYP2C9 (unknown origin); type: ADME
Cytochrome P450 2C9, sequence (P11712 whole entry): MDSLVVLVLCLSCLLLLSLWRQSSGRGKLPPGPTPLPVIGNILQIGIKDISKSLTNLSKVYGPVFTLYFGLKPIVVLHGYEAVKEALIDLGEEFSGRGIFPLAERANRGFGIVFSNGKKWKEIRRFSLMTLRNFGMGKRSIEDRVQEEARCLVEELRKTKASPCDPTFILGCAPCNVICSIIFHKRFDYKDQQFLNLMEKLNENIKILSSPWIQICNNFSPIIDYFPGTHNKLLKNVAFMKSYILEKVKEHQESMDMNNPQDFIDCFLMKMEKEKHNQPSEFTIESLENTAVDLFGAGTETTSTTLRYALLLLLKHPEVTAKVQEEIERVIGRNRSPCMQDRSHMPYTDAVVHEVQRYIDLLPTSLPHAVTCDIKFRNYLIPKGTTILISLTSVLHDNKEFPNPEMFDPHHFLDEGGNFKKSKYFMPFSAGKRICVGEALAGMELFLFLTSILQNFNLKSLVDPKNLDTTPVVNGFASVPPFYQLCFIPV

[5] = target: T2, Cytochrome P450 2C8 (Homo sapiens, UniProt P10632); experiment: Inhibition of CYP2C8 (unknown origin); type: ADME
T2 sequence (P10632 whole entry): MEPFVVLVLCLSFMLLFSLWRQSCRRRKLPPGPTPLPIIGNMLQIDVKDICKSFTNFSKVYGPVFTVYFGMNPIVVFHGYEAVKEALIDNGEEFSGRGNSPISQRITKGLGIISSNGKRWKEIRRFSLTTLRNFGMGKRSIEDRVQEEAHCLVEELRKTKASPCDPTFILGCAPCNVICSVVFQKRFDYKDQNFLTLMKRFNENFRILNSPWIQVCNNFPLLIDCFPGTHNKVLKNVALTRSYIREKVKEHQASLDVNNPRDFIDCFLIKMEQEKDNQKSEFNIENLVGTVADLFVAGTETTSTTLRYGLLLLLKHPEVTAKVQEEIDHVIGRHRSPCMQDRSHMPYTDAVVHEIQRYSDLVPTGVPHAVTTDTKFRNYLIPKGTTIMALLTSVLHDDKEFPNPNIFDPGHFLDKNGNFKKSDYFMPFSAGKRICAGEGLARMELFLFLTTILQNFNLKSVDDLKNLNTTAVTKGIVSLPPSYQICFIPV

[6] = target: Cytochrome P450 3A4 (Homo sapiens, UniProt P08684); experiment: Inhibition of CYP3A4 (unknown origin); type: ADME
Cytochrome P450 3A4, sequence (P08684 whole entry): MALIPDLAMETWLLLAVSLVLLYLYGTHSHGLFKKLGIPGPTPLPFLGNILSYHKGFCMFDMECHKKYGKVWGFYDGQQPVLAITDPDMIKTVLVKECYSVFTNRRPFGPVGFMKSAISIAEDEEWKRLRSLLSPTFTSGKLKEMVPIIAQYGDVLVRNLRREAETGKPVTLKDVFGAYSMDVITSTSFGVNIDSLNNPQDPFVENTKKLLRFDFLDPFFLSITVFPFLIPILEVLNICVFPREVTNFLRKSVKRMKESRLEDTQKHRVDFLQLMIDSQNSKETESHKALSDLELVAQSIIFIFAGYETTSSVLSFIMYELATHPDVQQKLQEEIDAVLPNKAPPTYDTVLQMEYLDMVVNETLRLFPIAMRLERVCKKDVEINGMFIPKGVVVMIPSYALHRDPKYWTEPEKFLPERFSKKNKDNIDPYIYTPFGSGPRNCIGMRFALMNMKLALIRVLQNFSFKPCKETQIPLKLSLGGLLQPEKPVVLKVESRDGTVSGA

[7] = Cmax in Sprague-Dawley rat liver at 10 mg/kg, po
[8] = Tmax in Sprague-Dawley rat at 10 mg/kg, po; type: ADME, organism-based; settings: in vivo
In short: (§1)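 Healthy male Sprague-Dawley rats given a single oral dose of 10 mg/kg. Portal vein plasma, systemic plasma and liver sampled. Cmax and Tmax determined, and AUC over 0–last. Liver/plasma ratio calculated from AUC(0-last).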

[9] = AUClast in Sprague-Dawley rat portal vein at 10 mg/kg, po; type: ADME, organism-based; set-up: dose 10 mg/kg, time 0 - last, route oral; in short: as §1
[10] = Ratio of AUClast in liver to AUClast in plasma of Sprague-Dawley rat at 10 mg/kg, po; type: ADME, organism-based; settings: liver and plasma; in short: as §1
[11] = AUClast in Sprague-Dawley rat plasma at 10 mg/kg, po; type: ADME, organism-based; set-up: dose 10 mg/kg, time 0 - last, route oral; in short: as §1
[12] = Plasma clearance in Sprague-Dawley rat at 2.5 mg/kg, iv; type: ADME, organism-based
[13] = AUClast in Sprague-Dawley rat liver at 10 mg/kg, po; type: ADME, organism-based; settings: in vivo; in short: as §1
[14] = Oral bioavailability in Sprague-Dawley rat at 10 mg/kg; type: ADME, organism-based; settings: in vivo
[15] = Cmax in Sprague-Dawley rat plasma at 10 mg/kg, po; type: ADME, organism-based; set-up: dose 10 mg/kg, route oral; in short: as §1
[16] = Cmax in Sprague-Dawley rat portal vein at 10 mg/kg, po; type: ADME, organism-based; set-up: dose 10 mg/kg, route oral; in short: as §1
[17] = Metabolic stability in rat liver microsomes assessed as drug metabolism after 15 mins at 1 uM
[18] = tested on: Mus musculus; experiment: Induction of IFN-alpha production in C57BL/6 mouse plasma assessed as peak IFN-alpha level at 5 mg/kg, po administered as single dose by ELISA; type: functional
In short: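 Healthy C57BL/6 mice given a single oral dose (1 or 5 mg/kg). Mouse IFN-α measured by ELISA in plasma and liver homogenates over time. Peak level (Fmax) and time of peak recorded. Three mice per time point, reported as geometric mean.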

| Structure (SMILES) | MEC [1] [µM] | CC50 at 6 h [2] [µM] | Ratio [3] | IC50 [4] [µM] | IC50 [5] [µM] | IC50 [6] [µM] | Cmax [7] [ng/g] | Tmax [8] [min] | AUC(0-t) [9] [ng·h/mL] | Kp [10] | AUC(0-t) [11] [ng·h/mL] | clearance [12] [mL/min/kg] | AUClast [13] [ng·h/g] | bioavailability [14] [%] | Cmax [15] [ng/mL] | Cmax [16] [ng/mL] | metabolised at 0.25 h, 1 µM [17] [%] | Fmax [18] [pg/mL] |
| --- | --- | --- | --- | --- | --- | --- | --- | --- | --- | --- | --- | --- | --- | --- | --- | --- | --- | --- |
| CCCCNc1nc(N)nc2cccc(OCc3ccccc3)c12 | 1.66 | 10 | 10 | > 10 | > 10 | – | – | – | – | – | – | – | – | – | – | – | – | – |
| CCCCNc1nc(N)nc2cccc(OCc3ccccc3OC)c12 | > 25 | > 25 | 90 | > 10 | > 10 | > 10 | – | – | – | – | – | – | – | – | – | – | – | – |
| CCCCNc1nc(N)nc2cccc(C(=O)NC)c12 | 0.39 | > 25 | – | 8 | > 10 | > 10 | – | – | – | – | – | – | – | – | – | – | – | – |
| CCCCNc1nc(N)nc2cccc(C(=O)N(C)Cc3ccccc3)c12 | > 25 | > 25 | – | > 10 | > 10 | 8.5 | 369 | 30 | 621 | 30 | 37 | 55 | 1064 | 1.2 | 9 | 209 | 99 | – |
| CCCCNc1nc(N)nc2cccc(C(=O)N[C@@H](C)c3ccccc3)c12 | > 25 | > 25 | > 250 | > 10 | > 10 | > 10 | 4930 | 240 | 902 | 36 | 439 | – | 15841 | 20 | 87 | 276 | 54 | 2800 |
| CCCCNc1nc(N)nc2cccc(OCc3nccc(OC)c3OC)c12 | > 25 | 16 | – | > 10 | > 10 | 9.9 | – | – | – | – | – | – | – | – | – | – | – | – |
| CCCCNc1nc(N)nc2cccc(OCc3ccccn3)c12 | 18.5 | > 25 | – | > 10 | > 10 | > 10 | – | – | – | – | – | – | – | – | – | – | – | – |
| CCCCNc1nc(N)nc2cccc(OCc3ccc(CO)cc3OC)c12 | > 25 | 16 | > 200 | 5 | > 10 | > 10 | – | – | – | – | – | – | – | – | – | – | – | – |
| CCCCNc1nc(N)nc2ccccc12 | 0.07 | 18 to 25 | – | – | – | – | 2030 | 30 | 1520 | > 100 | 56 | 163 | 6450 | 5.4 | 33 | 583 | 95 | – |
| CCCCNc1nc(N)nc2cccc(C(=O)NC(C)C)c12 | 15.55 | > 25 | – | > 10 | > 10 | > 10 | – | – | – | – | – | – | – | – | – | – | – | – |
| CCCCNc1nc(N)nc2cccc(OCc3cccnc3)c12 | 0.53 | > 25 | – | > 10 | > 10 | 6.7 | – | – | – | – | – | – | – | – | – | – | – | – |
| CCCCNc1nc(N)nc2cccc(C(=O)N[C@H](C)c3ccccc3)c12 | > 25 | > 25 | – | > 10 | > 10 | > 10 | – | – | – | – | – | – | – | – | – | – | – | – |
| CCCCNc1nc(N)nc2cccc(C(=O)NCc3ccccc3)c12 | 1.6 | > 25 | – | > 10 | > 10 | > 10 | – | – | – | – | – | – | – | – | – | – | – | – |
